Test results taken from ChEMBL document CHEMBL4811308, “Design, synthesis and broad spectrum antibreast cancer activity of diarylindoles via induction of apoptosis in aggressive breast cancer cells” (Bioorg Med Chem, 2021).
The source made the active and inactive calls. The calls are words filed in the database; no cut-off is given here.

Assays:
[1] = tested on: PC-3; assay: Cytotoxicity against human PC-3 cells assessed as reduction in cell viability incubated for 24 hrs by MTT assay; type: functional, cell-based; conditions: PC-3, 24 h
Outline: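 MTT viability: cells seeded at 1 × 10^4/well, grown 24 h, then exposed to a concentration range of compound for 24 h. MTT (5 mg/mL stock) added for 3 h, formazan dissolved in DMSO, absorbance read at 540 nm.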

[2] = tested on: MDA-MB-231; assay: Induction of cell cycle arrest in human MDA-MB-231 cells assessed as accumulation at G0/G1 phase at 2 uM incubated for 24 hrs by PI staining based flow cytometry analysis (reference value: 23.74 to 46.27 %); type: functional
[3] = tested on: MDA-MB-231; assay: Induction of cell cycle arrest in human MDA-MB-231 cells assessed as accumulation at S phase at 2 uM incubated for 24 hrs by PI staining based flow cytometry analysis (reference value: 40.37 to 57.89 %); type: functional
[4] = tested on: MDA-MB-231; assay: Induction of cell cycle arrest in human MDA-MB-231 cells assessed as accumulation at S phase at 4 uM incubated for 24 hrs by PI staining based flow cytometry analysis (reference value: 40.37 to 57.89 %); type: functional
[5] = tested on: MDA-MB-231; assay: Induction of cell cycle arrest in human MDA-MB-231 cells assessed as accumulation at G0/G1 phase at 6 uM incubated for 24 hrs by PI staining based flow cytometry analysis (reference value: 23.74 to 46.27 %); type: functional
[6] = tested on: MDA-MB-231; assay: Induction of cell cycle arrest in human MDA-MB-231 cells assessed as accumulation at S phase at 6 uM incubated for 24 hrs by PI staining based flow cytometry analysis (reference value: 40.37 to 57.89 %); type: functional
[7] = tested on: MDA-MB-231; assay: Induction of cell cycle arrest in human MDA-MB-231 cells assessed as accumulation at G2/M phase at 6 uM incubated for 24 hrs by PI staining based flow cytometry analysis (reference value: 4.35 to 19.56 %); type: functional
[8] = tested on: MDA-MB-231; assay: Induction of apoptosis in human MDA-MB-231 cells assessed as early apoptotic cells at 2 uM incubated for 24 hrs by annexin-V-FITC and PI staining based flow cytometry analysis (reference value: 0.28 to 4.68 %); type: functional
Outline: (§1)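 MDA-MB-231 cells (1 × 10^6) grown 24 h in six-well plates, then treated for 24 h. Cells trypsinized, PBS-washed and stained with Annexin V-FITC/PI in binding buffer for 10 min in the dark at room temperature. Early/late apoptotic fractions quantified by flow cytometry.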

[9] = tested on: MDA-MB-231; assay: Induction of apoptosis in human MDA-MB-231 cells assessed as late apoptotic cells at 2 uM incubated for 24 hrs by annexin-V-FITC and PI staining based flow cytometry analysis (reference value: 0.28 to 0.84 %); type: functional
[10] = tested on: MDA-MB-231; assay: Induction of apoptosis in human MDA-MB-231 cells assessed as necrotic cells at 2 uM incubated for 24 hrs by annexin-V-FITC and PI staining based flow cytometry analysis (reference value: 0.01 to 0.8 %); type: functional
[11] = tested on: MDA-MB-231; assay: Induction of apoptosis in human MDA-MB-231 cells assessed as viable cells at 4 uM incubated for 24 hrs by annexin-V-FITC and PI staining based flow cytometry analysis (reference value: 95.27 to 97.16 %); type: functional; conditions: read-out: Activity
[12] = tested on: MDA-MB-231; assay: Induction of apoptosis in human MDA-MB-231 cells assessed as early apoptotic cells at 4 uM incubated for 24 hrs by annexin-V-FITC and PI staining based flow cytometry analysis (reference value: 0.28 to 4.68 %); type: functional; outline: as §1
[13] = tested on: MDA-MB-231; assay: Induction of apoptosis in human MDA-MB-231 cells assessed as late apoptotic cells at 4 uM incubated for 24 hrs by annexin-V-FITC and PI staining based flow cytometry analysis (reference value: 0.28 to 0.84 %); type: functional
[14] = tested on: MDA-MB-231; assay: Induction of apoptosis in human MDA-MB-231 cells assessed as necrotic cells at 4 uM incubated for 24 hrs by annexin-V-FITC and PI staining based flow cytometry analysis (reference value: 0.01 to 0.8 %); type: functional
[15] = tested on: MDA-MB-231; assay: Induction of apoptosis in human MDA-MB-231 cells assessed as late apoptotic cells at 6 uM incubated for 24 hrs by annexin-V-FITC and PI staining based flow cytometry analysis (reference value: 0.28 to 0.84 %); type: functional
[16] = tested on: MDA-MB-231; assay: Induction of apoptosis in human MDA-MB-231 cells incubated for 24 hrs by annexin-V-FITC and PI staining based flow cytometry analysis; type: functional, cell-based; conditions: dose 2-6 µM
[17] = tested on: MDA-MB-231; assay: Induction of autophagy in human MDA-MB-231 cells at 2 to 4 uM incubated for 24 hrs by MDC staining based fluorescence microscopic analysis; type: functional, cell-based; conditions: dose 2-4 µM
Outline: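 Autophagic vacuoles detected in MDA-MB-231 cells (1 × 10^6) seeded on cover slips for 24 h, then treated 24 h. Cells PBS-washed, stained with 0.05 mM monodansylcadaverine for 30 min in dark at room temperature, washed, and examined by fluorescence microscopy.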

[18] = tested on: MDA-MB-231; assay: Induction in caspase-mediated apoptosis in human MDA-MB-231 cells assessed as decrease in cell viability at 2 uM incubated for 24 hrs in presence of Z-VAD-FMK by MTT assay; type: functional, cell-based
Outline: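 MDA-MB-231 cells pretreated 2 h with 50 µM Z-VAD-FMK, then exposed to 2 µM compound for 24 h. Viability by MTT (3 h), formazan in DMSO, absorbance at 540 nm. Three independent experiments, mean ± S.E.M.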

[19] = target: T1, Estrogen receptor (Homo sapiens) (UniProt P03372); assay: Transactivation of ERalpha (unknown origin) transfected in human MDA-MB-231 cells at 1 uM by dual luciferase receptor assay; type: cell-based
T1 sequence (whole entry): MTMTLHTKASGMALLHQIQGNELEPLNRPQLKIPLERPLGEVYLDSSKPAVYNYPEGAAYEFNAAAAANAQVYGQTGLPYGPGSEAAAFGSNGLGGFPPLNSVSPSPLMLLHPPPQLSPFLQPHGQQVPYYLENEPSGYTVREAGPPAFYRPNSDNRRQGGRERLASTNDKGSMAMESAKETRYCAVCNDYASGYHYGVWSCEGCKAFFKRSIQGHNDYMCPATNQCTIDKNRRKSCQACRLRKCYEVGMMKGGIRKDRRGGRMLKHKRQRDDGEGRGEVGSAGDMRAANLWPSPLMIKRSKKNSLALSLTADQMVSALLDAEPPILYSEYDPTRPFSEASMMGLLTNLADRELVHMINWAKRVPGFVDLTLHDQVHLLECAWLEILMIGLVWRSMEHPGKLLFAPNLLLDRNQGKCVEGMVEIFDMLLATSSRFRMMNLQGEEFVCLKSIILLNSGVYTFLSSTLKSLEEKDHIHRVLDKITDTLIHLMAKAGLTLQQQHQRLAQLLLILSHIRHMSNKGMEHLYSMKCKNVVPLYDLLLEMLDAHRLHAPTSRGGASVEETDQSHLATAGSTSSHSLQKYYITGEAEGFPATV
Outline: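 MDA-MB-231 cells grown to 80-90% confluency, transfected with 500 ng of ERα (pSG5 mERα) or ERβ (pSG5-hERβ) expression vector plus pRL-SV40 Renilla for normalization, then reseeded. Cells incubated with E2 (100 nM), compound at 1 µM, or tamoxifen at 1 µM. Dual luciferase readout reported as percent normalized RLU, triplicate experiments with three replicates each.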

## COc1ccc2c(c1)c(Cc1ccc(OCCN3CCCCC3)cc1)c(-c1cc(OC)c(OC)c(OC)c1)n2Cc1ccc(OCCN2CCCCC2)cc1
[1]
  IC50: 7.07 µM
[2]
  Activity: 53.25%
[3]
  Activity: 34.3%
[4]
  Activity: 29.41%
[5]
  Activity: 59.19%
[6]
  Activity: 29.41%
[7]
  Activity: 8.91%
[8]
  Activity: 12.28%
[9]
  Activity: 4.26%
[10]
  Activity: 2.01%
[11]
  viability at 4 µM: 56%
[12]
  Activity: 16.02%
[13]
  Activity: 26.25%
[14]
  Activity: 1.69%
[15]
  Activity: 37.67%
[16]
  Activity: Dose-Dependent Effect
[17]
  Activity: Active
[18]
  Activity: Active
[19]
  Activity: inactive

## CCN(CC)CCOc1ccc(Cc2c(-c3cc(OC)c(OC)c(OC)c3)n(Cc3ccc(OCCN(CC)CC)cc3)c3ccc(OC)cc23)cc1
[1]
  IC50: 8.31 µM
[2]
  Activity: 51.72%
[3]
  Activity: 38.21%
[4]
  Activity: 38.03%
[5]
  Activity: 57.6%
[6]
  Activity: 36.56%
[7]
  Activity: 5.84%
[8]
  Activity: 9.52%
[9]
  Activity: 2.94%
[10]
  Activity: 4.3%
[11]
  viability at 4 µM: 77.9%
[12]
  Activity: 4.19%
[13]
  Activity: 14.66%
[14]
  Activity: 3.29%
[15]
  Activity: 14.25%
[16]
  Activity: Dose-Dependent Effect
[17]
  Activity: Active
[18]
  Activity: Active
[19]
  Activity: inactive

## COc1ccc2c(c1)c(Cc1ccc(OC(C)CN(C)C)cc1)c(-c1cc(OC)c(OC)c(OC)c1)n2Cc1ccc(OC(C)CN(C)C)cc1 (stereo unspecified)
[1]
  IC50: 6.72 µM
[2]
  Activity: 46.32%
[3]
  Activity: 40.83%
[4]
  Activity: 40.83%
[5]
  Activity: 49.36%
[6]
  Activity: 42.27%
[7]
  Activity: 8.37%
[8]
  Activity: 17.38%
[9]
  Activity: 3.43%
[10]
  Activity: 3.43%
[11]
  viability at 4 µM: 53.2%
[12]
  Activity: 28.04%
[13]
  Activity: 15.18%
[14]
  Activity: 3.55%
[15]
  Activity: 26.15%
[16]
  Activity: Dose-Dependent Effect
[17]
  Activity: Active
[18]
  Activity: inactive
[19]
  Activity: inactive

## COc1ccc2c(c1)c(Cc1ccc(OCCN(C)C)cc1)c(-c1cc(OC)c(OC)c(OC)c1)n2Cc1ccc(OCCN(C)C)cc1
[1]
  IC50: 5.82 µM
[2]
  Activity: 60.43%
[3]
  Activity: 38.78%
[4]
  Activity: 38.65%
[5]
  Activity: 64.37%
[6]
  Activity: 35.63%
[7]
  Activity: 0%
[8]
  Activity: 11.63%
[9]
  Activity: 5.32%
[10]
  Activity: 2.34%
[11]
  viability at 4 µM: 58.3%
[12]
  Activity: 18.17%
[13]
  Activity: 20.05%
[14]
  Activity: 3.44%
[15]
  Activity: 15.1%
[16]
  Activity: Dose-Dependent Effect
[17]
  Activity: Active
[18]
  Activity: inactive
[19]
  Activity: inactive
